From ChEMBL document CHEMBL3612023, “Synthesis and in vitro characterization of novel fluorinated derivatives of the TSPO 18 kDa ligand SSR180575” (Eur J Med Chem, 2015)

Experiments:
[1] = n-octanol/buffer partition coefficient, log D of the compound at pH 7.4 by HPLC method; format: physicochemical
[2] = Biotransformation in human liver microsomes at 5 uM measured at 20 mins by HPLC/ESI-MS/MS analysis; format: ADME; conditions: read-out: Drug metabolism
How it was run: (§1)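 Hepatic microsomes (male CD1 mouse, male Sprague-Dawley rat, or pooled human) at 1 mg/mL protein with 1 mg/mL BSA; substrate 5 µM. Reference sample held 0 min without cofactor; test sample run 20 min with 1 mM NADPH. Reaction quenched with 1 volume ACN, proteins spun out, supernatant analysed by HPLC/ESI-MS/MS in positive SIR. % biotransformation = (1 − area B/area A) × 100.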

[3] = Biotransformation in Sprague-Dawley rat liver microsomes at 5 uM measured at 20 mins by HPLC/ESI-MS/MS analysis; format: ADME; conditions: read-out: Drug metabolism; how it was run: as §1
[4] = Biotransformation in CD1 mouse liver microsomes at 5 uM measured at 20 mins by HPLC/ESI-MS/MS analysis; format: ADME; conditions: read-out: Drug metabolism; how it was run: as §1

Row | SMILES | logD [1] | metabolised at 20 min, 5 µM [2] [%] | metabolised at 20 min, 5 µM [3] [%] | metabolised at 20 min, 5 µM [4] [%]
1 | COc1ccc(-n2nc(CC(=O)N(C)C)c3c4ccc(Cl)cc4n(C)c3c2=O)cc1 | 3.01 | 22 | 4 | 22
2 | CN(C)C(=O)Cc1nn(-c2ccc(OCCF)cc2)c(=O)c2c1c1ccc(Cl)cc1n2C | 3.12 | 0 | 2 | 0
3 | CN(C)C(=O)Cc1nn(-c2ccc(OCCCF)cc2)c(=O)c2c1c1ccc(Cl)cc1n2C | 3.48 | 4 | 3 | 4
4 | CN(C)C(=O)Cc1nn(-c2ccc(OCCCCF)cc2)c(=O)c2c1c1ccc(Cl)cc1n2C | 3.75 | 16 | 13 | 1
5 | CN(C)C(=O)Cc1nn(-c2ccc(OC/C=C/CF)cc2)c(=O)c2c1c1ccc(Cl)cc1n2C | 3.62 | 76 | 41 | 53
6 | CN(C)C(=O)Cc1nn(-c2ccc(OCC#CCF)cc2)c(=O)c2c1c1ccc(Cl)cc1n2C | 3.54 | 47 | 25 | 42
7 | CN(C)C(=O)Cc1nn(-c2ccc(OCCOCCF)cc2)c(=O)c2c1c1ccc(Cl)cc1n2C | 3.11 | 17 | 11 | 17
8 | CN(C)C(=O)Cc1nn(-c2ccc(OCCOCCOCCF)cc2)c(=O)c2c1c1ccc(Cl)cc1n2C | 3.08 | 81 | 52 | 69
9 | CN(C)C(=O)Cc1nn(-c2ccccc2)c(=O)c2c1c1ccc(Cl)cc1n2CCF | 3.09 | 19 | 14 | 5
10 | CN(C)C(=O)Cc1nn(-c2ccccc2)c(=O)c2c1c1ccc(Cl)cc1n2CCCF | 3.38 | – | – | –
11 | CN(C)C(=O)Cc1nn(-c2ccccc2)c(=O)c2c1c1ccc(Cl)cc1n2CCCCF | 3.66 | – | – | –
12 | CN(C)C(=O)Cc1nn(-c2ccccc2)c(=O)c2c1c1ccc(Cl)cc1n2C/C=C/CF | 3.48 | 38 | 44 | 31
13 | CN(C)C(=O)Cc1nn(-c2ccccc2)c(=O)c2c1c1ccc(Cl)cc1n2CC#CCF | 3.44 | 30 | 26 | 39
14 | CN(C)C(=O)Cc1nn(-c2ccccc2)c(=O)c2c1c1ccc(Cl)cc1n2CCOCCF | 3.2 | – | – | –
15 | CN(C)C(=O)Cc1nn(-c2ccccc2)c(=O)c2c1c1ccc(Cl)cc1n2CCOCCOCCF | 3.19 | – | – | –
16 | CN(C)C(=O)Cc1nn(-c2ccccc2)c(=O)c2c1c1ccc(Cl)cc1n2C | 2.97 | 10 | 14 | 21
